Results from different studies.
Target: Misshapen-like kinase 1 (MINK1, Homo sapiens, UniProt Q8N4C8)

| Compound | observed | mode | technique | tested at | endpoint | result |
| --- | --- | --- | --- | --- | --- | --- |
| O=C(NCc1ncc(C(F)(F)F)cc1Cl)c1ccc2c(c1)C1(CCS(=O)(=O)CC1)[C@@H](C1CC1)N2S(=O)(=O)c1ccc(F)cc1 | cell-free assay | – | competition with immobilised ligand | 1 µM | remaining binding | 85% |
| CS(=O)(=O)CCNCc1ccc(-c2ccc3ncnc(Nc4ccc(OCc5cccc(F)c5)c(Cl)c4)c3c2)o1 | cell-free assay | – | – | 0.5 µM | remaining signal | 111% |
| Cc1ccc(NC(=O)c2ccc(C)c(C(F)(F)F)c2)cc1C#Cc1nn(C2CCC(O)CC2)c2ncnc(N)c12 (stereo not drawn) | cell-free assay | – | – | 10 µM | remaining signal | 25% |
| O=S(=O)(NC1CCC(c2cc(F)ccc2F)(S(=O)(=O)c2ccc(Cl)cc2)CC1)C(F)(F)F (stereo not drawn) | cell-free assay | – | competition with immobilised ligand | 1 µM | remaining binding | 100% |
| CNC(=O)c1cc(Oc2ccc(NC(=O)Nc3ccc(Cl)c(C(F)(F)F)c3)cc2)ccn1 | enzyme activity | inhibitor | – | 10 µM | inhibition | 75% |
| COc1cc(Nc2cnc(C#N)c(O[C@H](C)CN(C)C)n2)ncc1-c1cnn(C)c1 | enzyme activity | inhibitor | radiometric | 10 µM | remaining activity | 67% |
| COc1cc2ncnc(Nc3ccc(Oc4ccccc4)c(C)c3C)c2cc1OC | enzyme activity | inhibitor | – | 1 µM | inhibition | -1% |
| C[C@H](c1ccnc(Nc2nc3ccc(-c4cc(N(C)C)ncn4)cc3[nH]2)c1)N1CCN(C(=O)CC(F)(F)F)CC1 | cell-free assay | – | competition with immobilised ligand | 0.1 µM | remaining binding | 94% |
| CCCS(=O)(=O)Nc1ccc(F)c(C(=O)c2c[nH]c3ncc(-c4ccc(Cl)cc4)cc23)c1F | enzyme activity | inhibitor | – | 1 µM | inhibition | < 20% |
| CC(C)(C)c1nc(-c2cccc(NS(=O)(=O)c3c(F)cccc3F)c2F)c(-c2ccnc(N)n2)s1 | enzyme activity | inhibitor | radiometric | 1 µM | remaining activity | 100% |
| Oc1cccc(-c2nc(N3CCOCC3)c3oc4ncccc4c3n2)c1 | enzyme activity | inhibitor | – | 10 µM | remaining activity | 116% |
| COc1cc(-c2cn(C3CCc4c(F)cccc4N(CC(F)(F)F)C3=O)nn2)ccc1-n1cnc(C)c1 (stereo not drawn) | cell-free assay | – | competition with immobilised ligand | 1 µM | remaining binding | 84% |
| O=C1NC(=O)c2cc(Nc3ccc(F)cc3)c(Nc3ccc(F)cc3)cc21 | cell-free assay | – | – | 0.5 µM | remaining signal | 99% |
| Cc1cc(NC(=O)c2cccc3cc(-c4cccc5[nH]nc(N)c45)ccc23)ccc1F | enzyme activity | inhibitor | – | 0.1 µM | activity vs control | 110% |
| CCN(CC)c1ccc(C2=NNC(=O)CC2C)cc1[N+](=O)[O-] (stereo not drawn) | enzyme activity | inhibitor | – | 10 µM | remaining activity | 102% |
| COc1cc2c(Nc3ccc(Br)cc3F)ncnc2cc1OCC1CCN(C)CC1 | cell-free assay | – | – | 0.5 µM | remaining signal | 81.5% |
| COc1cc(/C=C/C(=O)CC(=O)/C=C/c2ccc(O)c(OC)c2)ccc1O | enzyme activity | inhibitor | – | 1 µM | activity vs control | 78% |
| O=C(N1CCS(=O)(=O)CC1)N1C[C@H](c2ccc(OC(F)(F)F)cc2)C[C@H](c2nc(C3CC3)no2)C1 | cell-free assay | – | competition with immobilised ligand | 1 µM | remaining binding | 99% |
| CC(C)(O)[C@H]1CC[C@H](Nc2ccc3ncc(-c4cccc(C(F)(F)F)c4)n3n2)CC1 | enzyme activity | inhibitor | – | 1 µM | remaining activity | 97% |
| Cc1ccc(Nc2nccc(N(C)c3ccc4c(C)n(C)nc4c3)n2)cc1S(N)(=O)=O | enzyme activity | inhibitor | – | 10 µM | inhibition | 80% |
| COc1cc(Cl)c(C(=O)N[C@@H](CN[C@H]2CC[C@@H](N)CC2)Cc2ccc(C#N)cc2)cc1-c1ccc(CN[C@H](C)c2ccc(C)cc2)o1 | enzyme activity | inhibitor | – | 1 µM | remaining activity | 94% |
| Cn1nc(C(=O)NCc2ccc(C(=O)O)cc2)cc1-c1ccc2[nH]ccc2c1 | cell-free assay | – | competition with immobilised ligand | 0.1 µM | remaining binding | 95% |
| O=C(Nc1cnn(-c2csc(C(=O)NC3COC3)c2)c1)Nc1ccccc1Cl | enzyme activity | inhibitor | – | 5 µM | remaining activity | 79.4% |
| CNC(=O)c1ccc(Nc2ncc(C(F)(F)F)c(NCc3nccnc3N(C)S(C)(=O)=O)n2)cc1 | cell-free assay | – | competition with immobilised ligand | 0.1 µM | remaining binding | 44% |
| CCN(CC)CCNC(=O)c1c(C)[nH]c(/C=C2\C(=O)Nc3ccc(F)cc32)c1C | enzyme activity | inhibitor | – | 0.3 µM | inhibition | 48% |
| Cc1noc([C@H]2C[C@@H](c3ccc(C(F)(F)F)cc3)CN(C(=O)N3CCS(=O)(=O)C3)C2)n1 | cell-free assay | – | competition with immobilised ligand | 1 µM | remaining binding | 100% |
| FC(F)(F)Oc1cccc(-c2cnc3ccc(-c4ccncc4)nn23)c1 | enzyme activity | inhibitor | radiometric | 1 µM | activity vs control | 58% |
| O=C(Nc1cnn(-c2csc(C(=O)NC3COC3)c2)c1)Nc1c(F)cccc1Cl | enzyme activity | inhibitor | – | 5 µM | remaining activity | 62.2% |
| CN(C)C1CCN(CC#Cc2nn(C3CCCC3)c3nc(NCc4ccccc4)ncc23)C1 (stereo not drawn) | enzyme activity | inhibitor | FRET | 0.1 µM | inhibition | 11% |
| COc1cc(-c2cc(-c3ccc(N4CCNCC4)cc3)cnc2N)cc(OC)c1OC | enzyme activity | inhibitor | – | 0.1 µM | inhibition | 74% |
